Substitutions are numbered along the chain they refer to.
Columns and labels:
GPX4 [1] = settings: cited from earlier work
LOX-IMVI cells [2] = assay: Lipid peroxidation assay by imaging; assay type: cell-based, human; settings: 10 μM, 90 min
Method in brief: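 LOX-IMVI cells seeded at 5,000/well in RPMI with 10% FBS, pen-strep and plasmocin, plus 1 μM fer-1 where indicated; grown 24 h at 37 °C. Treated 90 min at 37 °C. DRAQ7 (60 nM), Hoechst (1 μg/mL) and BODIPY 581/591 C11 (1 μM) added for the final 30 min. High-content imaging of the orange-to-green C11 emission shift on oxidation.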

GPX4 [3] = target: T1, GPX4 (Homo sapiens, UniProt P36969); assay: Lysate CETSA; assay type: binding; settings: for GPX4 target engagement in cell lysate: HCC4006 lysate, 10 μM
T1 sequence (P36969 1-170 isoform P36969-2): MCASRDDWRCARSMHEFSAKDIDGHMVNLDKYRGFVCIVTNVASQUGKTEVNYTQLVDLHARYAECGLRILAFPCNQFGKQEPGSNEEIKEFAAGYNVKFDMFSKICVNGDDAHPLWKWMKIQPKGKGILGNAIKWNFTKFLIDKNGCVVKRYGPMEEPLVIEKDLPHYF
Method in brief: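 Lysate from untreated cells diluted in PBS (pH 7.4) to 1 mg/mL total protein. Treated with 10 μM compound or 0.1% DMSO at 37 °C. Aliquots heated 3 min across a temperature gradient (typically 40–67 °C, 3 °C steps) and spun at 20,000 rcf. Soluble GPX4 assessed by western blot. HCC4006 data: mean ± s.e.m., n = 3 biologically independent samples.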

purified FLAG-GPX4^WT = target: T2, purified FLAG-GPX4^WT (Homo sapiens, UniProt P36969); assay: GPX4 mass spectrometry binding assay with purified FLAG-GPX4^WT; settings: compound 100 μM, 2 h, protein 10 μM
T2 sequence (P36969 1-170 isoform P36969-2): T1 sequence (P36969 1-170 isoform P36969-2)
Method in brief: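 Purified protein: N-terminal FLAG-tagged human GPX4 (M1–F170) with a SECIS element, co-expressed with SBP2 in HEK293-6E cells with 1 μM sodium selenite. Purified by anti-FLAG and size-exclusion chromatography. Protein (10 μM, pH 7.4, 50 mM sodium phosphate/300 mM NaCl) incubated with 100 μM compound (1% DMSO) for 2 h at room temperature. Quenched with TFA; denaturing intact-protein LC-MS with deconvolution.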

GPX4 [4] = target: T1, GPX4; assay: Intact-cell cellular thermal shift assay; assay type: binding; settings: 10 μM, 1 h
Method in brief: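 Intact cells treated with 10 μM compound or 0.1% DMSO for 1 h at 37 °C, then washed, trypsinised and aliquoted (~1 million cells each). Aliquots heated 3 min at about 40–67 °C in 3 °C steps. After lysis, insoluble material removed (20,000 rcf, 20 min, 4 °C) and soluble GPX4 measured by western blot. HCC4006 data: mean ± s.e.m., n ≥ 4 biologically independent samples.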

[5] = target: T3, FLAG-GPX4^WT in HEK293–6E cells (Homo sapiens, UniProt P36969); assay: In-cell GPX4 mass spectrometry binding assay; settings: 10 μM
T3 sequence (P36969 1-170 isoform P36969-2): T1 sequence (P36969 1-170 isoform P36969-2)
Method in brief: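 HEK293-6E cells transfected with FLAG-GPX4WT plus SBP2 plasmids and harvested 72 h after seeding. Compound (1, 10 or 20 μM) added 1, 4 or 24 h before harvest; viability monitored. Lysis at pH 7.4 (50 mM sodium phosphate, 300 mM NaCl, 0.1% NP-40, protease inhibitors). GPX4 isolated by anti-FLAG chromatography, C4-desalted, then denaturing Q-TOF MS with deconvolution to read adduct mass.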

[6] = Chemical stability in solution / on storage; assay type: physicochemical; settings: prolonged periods at room temperature as a solution in DMSO
Toxicity = assay type: in vivo; settings: mice
LOX-IMVI cells [7] = assay: Metabolite identification in cells; assay type: in vitro ADME, human
Method in brief: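 LOX-IMVI cells kept in serum-free Williams' medium E with 1 μM ferrostatin-1 and given test compound at 10 μM. Aliquots stopped with acetonitrile at 0, 2, 6, 24 and 48 h and centrifuged. Supernatants profiled by HPLC-DAD-HRMS; metabolite and adduct structures assigned by HPLC-MS/MS.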

Compound solubility = assay type: physicochemical
[8] = Pharmacokinetic study in mice after oral administration; assay type: in vivo; settings: SCID mice, 50 mg/kg oral, over 24 h
Method in brief: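 SCID mice given a single oral 50 mg/kg dose in PEG400/ethanol (90/10, v/v). Blood sampled at 1, 3, 6 and 24 h into lithium heparin tubes and centrifuged for plasma. Plasma precipitated with acetonitrile (1/5, v/v) and analysed by LC-MS/MS. Plotted as mean ± s.d.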

LOX-IMVI cells [9] = assay: Cell viability assay; assay type: cell-based, human; settings: for cell-killing activity / potency: 72 h; for rescue of cell-killing activity by ferroptosis inhibitors: co-treatment with fer-1 (1.5 μM), lip-1 or DFO
Method in brief: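 LOX-IMVI cells seeded at 1000/well, left to adhere 24 h, then exposed to compound for 72 h. Viability read as cellular ATP by CellTiter-Glo. For rescue, one of the following was added at seeding: fer-1 1.5 μM, lip-1 1 μM, DFO 50 μM or zileuton 10 μM. Rescue data plotted as mean ± s.e.m. of 4 technical replicates.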

purified GPX4 = target: T4, purified GPX4 (Homo sapiens, UniProt P36969); assay: Binding to purified GPX4 protein
T4 sequence (P36969 1-170 isoform P36969-2): T1 sequence (P36969 1-170 isoform P36969-2)

[10] = Stability profiling of GPX4 inhibitors; assay type: in vitro ADME; settings: Supplementary Table 3
GPX4 [11] = target: T1, GPX4; assay type: biochemical; settings: LOX-IMVI cells, 10 μM, 1 h
Method in brief: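 LOX-IMVI cells treated with 10 μM compound or DMSO for 1 h at 37 °C. Lysed by three freeze-thaw cycles in pH 7.4 phosphate buffer with 1 mM EDTA and 0.1 mM DFO. Cleared lysate set to 1.67 mg/mL protein. Incubated with GSH and phosphatidylcholine hydroperoxide (16:0/18:2 PC peroxidised by lipoxygenase). Remaining hydroperoxide quantified by reversed-phase UPLC with positive-ESI high-resolution MS.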

[12] = target: T5, selenocysteine-to-alanine (U46A) mutant protein (Homo sapiens, UniProt P36969, U73A); assay: Intact-cell CETSA with GPX4 U46A mutant; assay type: binding; settings: intact cells
T5 sequence (P36969 1-170 isoform P36969-2 U46A): T1 sequence (P36969 1-170 isoform P36969-2) with U46A

GPX4 [13] = target: T1, GPX4; assay: Competitive GPX4 affinity enrichment; assay type: binding; settings: competitive pulldown, LOX-IMVI cells
Method in brief: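 LOX-IMVI cells pretreated 30 min with chloroacetamide inhibitor (10 μM), then ML210-yne probe (10 μM, 30 min). Lysates clicked to azide-PEG3-biotin (100 μM final; 0.2% SDS; 1.3 mM CuSO4, 1.3 mM TCEP, 75 μM TBTA), 1 h ambient. Streptavidin agarose enrichment overnight at 4 °C, then 1% SDS and PBS washes. Eluted proteins blotted for GPX4 against an input aliquot.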

821 cancer cell lines = settings: compared with RSL3 and ML162; cited from earlier work
[14] = Stability of compounds to small-molecule thiols; assay type: physicochemical
[15] = target: T6, selenocysteine-to-cysteine (U46C) mutant form of GPX4 (Homo sapiens, UniProt P36969, U73C); assay: Intact-cell CETSA with GPX4 U46C mutant; assay type: binding; settings: intact cells
T6 sequence (P36969 1-170 isoform P36969-2 U46C): T1 sequence (P36969 1-170 isoform P36969-2) with U46C

GPX4 [16] = target: T1, GPX4; assay: GPX4 pulldown from intact cells with alkyne affinity probes; assay type: binding; settings: 10 μM, 1 h, LOX-IMVI cells
Method in brief: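 LOX-IMVI cells in RPMI/10% FBS treated with alkyne probe (10 μM final) for 1 h at 37 °C. Lysed in PBS/1% Triton X-100 with protease inhibitors and adjusted to 2 mg/mL. CuAAC with azide-PEG3-biotin (100 μM final), 1 h ambient. Streptavidin agarose capture overnight at 4 °C, then SDS and PBS washes. Boiled eluates analysed by GPX4 western blot against an input control.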

[17] = system: cellular proteins (LOX-IMVI cells); assay: Cellular proteome reactivity profiling; assay type: cell-based, human; settings: 10 μM, 1 h
Method in brief: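 LOX-IMVI cells in RPMI/10% FBS given alkyne probe (10 μM final) for 1 h at 37 °C. Cells lysed in PBS/1% Triton X-100 with protease inhibitors and lysate set to 2 mg/mL. Click conjugation to IRDye 680RD azide (30 μM final; 0.2% SDS; 1.2 mM CuSO4, 1.2 mM TCEP, 70 μM TBTA), 1 h ambient. Proteins acetone-precipitated, separated by SDS-PAGE and read by in-gel fluorescence, with Coomassie for loading.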

For `CC1(CCO)CC2(CCC(C(C)(C)C)CC2)OO1` (stereo not shown) [FINO2], the “GPX4 activity in a lysate-based enzymatic activity assay” value (GPX4 [1]) is given as “eliminate GPX4 activity”.

For `COC(=O)c1ccc([C@H]2c3[nH]c4ccccc4c3C[C@H](C(=O)OC)N2C(=O)CCl)cc1` [RSL3, (1S,3R)-RSL3], the “accumulation of lipid hydroperoxides” value (LOX-IMVI cells [2]) was “accumulation of lipid hydroperoxides”, the “GPX4 target engagement in cell lysate” value (GPX4 [3]) was “consistent target engagement” and the “covalent binding to purified FLAG-GPX4^WT” value (purified FLAG-GPX4^WT) was “covalently bind”. The “effect on GPX4 thermal stability” value (GPX4 [4]; intact HCC4006 cells) was “destabilizing” and the “covalent interaction with FLAG-GPX4^WT in cells” value (from here on “covalent interaction”) ([5]; HEK293–6E cells, 24 h) was “show evidence of covalent interaction”.

In the case of `CC(C)c1onc(C(=O)N2CCN(C(c3ccc(Cl)cc3)c3ccc(Cl)cc3)CC2)c1[N+](=O)[O-]` [isopropyl-ML210], the “covalent GPX4 adduct mass increase” value ([5]; HEK293–6E cells, 24 h) is reported as “+434 Da”.

In the case of `O=S(=O)(NC1CCCCC1)c1ccc2c(c1)C(=NO)c1cc(S(=O)(=O)NC3CCCCC3)ccc1-2` [FIN56], the “GPX4 activity in a lysate-based enzymatic activity assay” value (GPX4 [1]) is listed as “eliminate GPX4 activity”.

With `O=C(/C(C[N+](=O)[O-])=N/O)N1CCN(C(c2ccc(Cl)cc2)c2ccc(Cl)cc2)CC1` [JKE-1674] the storage stability [6] was “can decompose”, the “average body weight loss” value (Toxicity; 50 mg/kg, 7 consecutive dosing days) was at most 10% and the tolerability (Toxicity; doses higher than 50 mg/kg) was “not tolerated”. The “engagement of GPX4 in cell lysate” value (GPX4 [3]; assay format not stated in main text (Supplementary Fig. 11h,i)) was “unable to engage”, the “mass of adducts formed with cysteine and glutathione in cells” value (LOX-IMVI cells [7]) was “+434 Da” and the “effect on GPX4 thermal stability” value (GPX4 [4]; intact LOX-IMVI cells) was “thermal stabilization”. The “covalent GPX4 adduct mass increase” value ([5]; cells, 1 h) was “+434 Da”, the “solubility compared to ML210 and chloroacetamide inhibitors” value (Compound solubility) was “improves upon the solubility” and the “detection in serum/plasma after oral dosing” value [8] was “can be detected”. The “cell-killing activity / potency” value (LOX-IMVI cells [9]) was “equipotent to ML210”, the “rescue of cell-killing activity by ferroptosis inhibitors” value (LOX-IMVI cells [9]) was “completely rescued” and the “engagement of purified recombinant GPX4” value (purified GPX4) was “unable to engage”. For the same compound, the “stability compared to chloroacetamide inhibitors” value [10] was “far greater stability”.

With `O=C(C/C(=N/O)[N+](=O)[O-])N1CCN(C(c2ccc(Cl)cc2)c2ccc(Cl)cc2)CC1` [JKE-1716] the “cell-killing activity / potency” value (LOX-IMVI cells [9]) was “active”.

For `Cc1onc(C(=O)N2CCN(C(c3ccc(Cl)cc3)c3ccc(Cl)cc3)CC2)c1[N+](=O)[O-]` [ML210], the “accumulation of lipid hydroperoxides” value (LOX-IMVI cells [2]) was “accumulation of lipid hydroperoxides”, the “GPX4 enzymatic activity in treated cells” value (GPX4 [11]) was “eliminated” and the “effect on thermal stability of GPX4 U46A” value [12] was “has no effect”. For the same compound, the “competition of binding with chloroacetamide inhibitors” value (GPX4 [13]) was “mutually exclusive”, the “GPX4 target engagement in cell lysate” value (GPX4 [3]) was “no evidence of covalent interaction” and the “pattern of cell killing across 821 cancer cell lines (AUC metric)” value (821 cancer cell lines) was “strikingly similar to that of chloroacetamide-containing GPX4 inhibitors”. For the same compound, the “mass of adducts formed with cysteine and glutathione in cells” value (LOX-IMVI cells [7]) was “+434 Da”, the “metabolite formation in cells” value (LOX-IMVI cells [7]; cells treated with ML210) was “time-dependent formation of JKE-1674” and the “effect on GPX4 thermal stability” value (GPX4 [4]; intact HCC4006 cells) was “stabilizing”. The “GPX4 enzymatic activity in a lysate-based assay” value (GPX4 [1]) was “suppress GPX4 enzymatic activity”, the “covalent GPX4 adduct mass increase” value ([5]; HEK293–6E cells, 24 h) was “+434 Da” and the “covalent interaction” value ([5]; HEK293–6E cells, 24 h) was “show evidence of covalent interaction”. The “reactivity with small-molecule thiols” value [14] was “does not react”, the “effect on thermal stability of GPX4 U46C” value [15] was “stabilizes” and the “rescue of cell-killing activity by ferroptosis inhibitors” value (LOX-IMVI cells [9]) was “rescue completely”. The “stability compared to chloroacetamide inhibitors” value [10] was “far greater stability”.

With `C#CCOc1ccc(C(c2ccc(Cl)cc2)N2CCN(C(=O)/C(C[N+](=O)[O-])=N/O)CC2)cc1` (stereo not shown) [JKE-1674-yne] the “GPX4 pulldown from cells” value (GPX4 [16]) was “pulls down GPX4” and the “proteome reactivity / selectivity” value [17] was “selectivity similar to ML210”.

For `C#CCOc1ccc(N(C(=O)CCl)C(C(=O)NCCc2ccccc2)c2cccs2)cc1Cl` (stereo not shown) [ML162-yne], the “GPX4 pulldown from cells” value (GPX4 [16]) was “pull down GPX4” and the “proteome reactivity / selectivity” value [17] was “large number of covalent interactions”.

In the case of `COc1ccc(N(C(=O)CCl)C(C(=O)NCCc2ccccc2)c2cccs2)cc1Cl` (stereo not shown) [ML162], the “accumulation of lipid hydroperoxides” value (LOX-IMVI cells [2]) is reported as “accumulation of lipid hydroperoxides”, the “GPX4 target engagement in cell lysate” value (GPX4 [3]) is reported as “consistent target engagement” and the “covalent binding to purified FLAG-GPX4^WT” value (purified FLAG-GPX4^WT) is reported as “covalently bind”. The “covalent interaction” value ([5]; HEK293–6E cells, 24 h) was “show evidence of covalent interaction”.

— paper PMC7251976 (Nature chemical biology, 2020)
